Assay results reported in ChEMBL document CHEMBL5236623, “Designing Selective Drug-like Molecular Glues for the Glucocorticoid Receptor/14-3-3 Protein-Protein Interaction” (J Med Chem, 2022).
The source made the active and inactive calls. No cut-off for these calls is given here.

Tests used:
Homo sapiens [1] = species on record: Homo sapiens; assay: (§1) Stabilization of fluorescently-labeled human ER_pT594 peptide/human 14-3-3 zeta expressed in Escherichia coli BL21 (DE3)STAR competent cells protein-protein interaction assessed as fold increase in FP signal of 14-3-3/phosphopeptide complex at […] incubated for 1 hr by Fluorescence polarization assay relative to DMSO
Homo sapiens [2] = species on record: Homo sapiens; assay: Stabilization of fluorescently-labeled human ER_pT594 peptide/human 14-3-3 zeta expressed in Escherichia coli BL21 (DE3)STAR competent cells protein-protein interaction assessed as increase in FP signal of 14-3-3/phosphopeptide complex incubated for 1 hr by Fluorescence polarization assay
Outline: (§2)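 14-3-3ζ/phosphopeptide fluorescence polarization assay run as a concentration-response. EC1.2 is the compound concentration (μM) giving a 20% rise in FP signal of the 14-3-3/phosphopeptide complex, read from the curve. Triplicate, three independent experiments, errors as standard deviation.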

Homo sapiens [3] = species on record: Homo sapiens; assay: as §1, with “GR_pT524” for “ER_pT594”
Homo sapiens [4] = species on record: Homo sapiens; assay: Stabilization of fluorescently-labeled human GR_pT524 peptide/human 14-3-3 zeta expressed in Escherichia coli BL21 (DE3)STAR competent cells protein-protein interaction assessed as increase in FP signal of 14-3-3/phosphopeptide complex incubated for 1 hr by Fluorescence polarization assay; outline: as §2
Homo sapiens [5] = species on record: Homo sapiens; assay: Selectivity index, ratio of EC20 for stabilization of fluorescently-labeled human GR_pT524 peptide/human 14-3-3 zeta expressed in Escherichia coli BL21 (DE3)STAR competent cells protein-protein interaction to EC20 for stabilization of fluorescently-labeled human ER_pT594 peptide/human 14-3-3 zeta expressed in Escherichia coli BL21 (DE3)STAR competent cells protein-protein interaction
[6] = Apparent permeability across apical to basolateral side in human Caco-2 cells at 10 uM incubated for 2 hrs; assay type: ADME, cell-based; settings: caco-2, 2 h
[7] = target: T1, Glucocorticoid receptor (Homo sapiens) (UniProt P04150); assay: Displacement of [3H]dexamethasone from human glucocorticoid receptor by scintillation based radioligand binding assay
T1 sequence (whole entry): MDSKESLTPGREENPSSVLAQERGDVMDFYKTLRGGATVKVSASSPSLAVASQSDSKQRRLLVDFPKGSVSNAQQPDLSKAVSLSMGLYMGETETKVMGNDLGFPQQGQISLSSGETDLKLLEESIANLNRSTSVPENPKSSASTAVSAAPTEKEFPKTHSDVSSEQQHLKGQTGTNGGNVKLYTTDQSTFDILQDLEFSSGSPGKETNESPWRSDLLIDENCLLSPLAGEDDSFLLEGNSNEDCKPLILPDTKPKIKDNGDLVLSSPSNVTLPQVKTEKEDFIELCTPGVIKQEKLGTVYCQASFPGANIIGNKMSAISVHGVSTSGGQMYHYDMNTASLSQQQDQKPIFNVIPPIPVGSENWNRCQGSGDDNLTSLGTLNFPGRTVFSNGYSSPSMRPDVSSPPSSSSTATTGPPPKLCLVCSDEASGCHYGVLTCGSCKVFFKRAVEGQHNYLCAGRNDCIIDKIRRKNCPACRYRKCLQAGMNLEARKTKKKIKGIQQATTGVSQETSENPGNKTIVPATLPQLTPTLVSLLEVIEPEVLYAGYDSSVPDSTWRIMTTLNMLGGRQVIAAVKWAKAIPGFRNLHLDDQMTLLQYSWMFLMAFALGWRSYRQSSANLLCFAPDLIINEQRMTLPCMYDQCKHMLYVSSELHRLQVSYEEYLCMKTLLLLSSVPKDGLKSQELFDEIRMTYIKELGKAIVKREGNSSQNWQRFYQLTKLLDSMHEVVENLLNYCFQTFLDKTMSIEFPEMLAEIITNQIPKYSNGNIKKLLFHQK

Homo sapiens [8] = species on record: Homo sapiens; assay: Stabilization of fluorescently-labeled human GR_pT524 peptide/human 14-3-3 zeta expressed in Escherichia coli BL21 (DE3)STAR competent cells protein-protein interaction assessed as increase in FP signal of 14-3-3/phosphopeptide complex at […] incubated for 1 hr by Fluorescence polarization assay
Homo sapiens [9] = species on record: Homo sapiens; assay: Stabilization of fluorescently-labeled human ER_pT594 peptide/human 14-3-3 zeta expressed in Escherichia coli BL21 (DE3)STAR competent cells protein-protein interaction assessed as increase in FP signal of 14-3-3/phosphopeptide complex at […] incubated for 1 hr by Fluorescence polarization assay
Homo sapiens [10] = species on record: Homo sapiens; assay: Stabilization of human GR_pT524 peptide/6His-tagged human 14-3-3 zeta protein-protein interaction at 1 mM by surface plasmon resonance analysis

Structure (SMILES): O=C(O)c1cc(N2C(=O)C(O)=C(C(=O)c3ccccc3Cl)C2c2ccc([N+](=O)[O-])cc2)ccc1O (stereo not drawn)
- fold change (FC) (Homo sapiens [1]): 1.4
- EC20 (Homo sapiens [2]): 73 µM
- fold change (FC) (Homo sapiens [3]): 1.2
- EC20 (Homo sapiens [4]): 96 µM

Structure (SMILES): O=C(C1=C(O)C(=O)N(c2ccc(O)c(C(=O)O)c2)[C@@H]1c1ccc([N+](=O)[O-])cc1)c1ccc(Cl)cc1
- EC20 (Homo sapiens [4]): 30 µM

Structure (SMILES): O=C(C1=C(O)C(=O)N(c2ccc(O)c(C(=O)O)c2)C1c1ccc([N+](=O)[O-])cc1)c1ccccc1 (stereo not drawn)
- fold change (FC) (Homo sapiens [1]): 1.9
- EC20 (Homo sapiens [2]): 28 µM
- Ratio (Homo sapiens [5]): 2
- Papp [6]: 0.047 10^-6 cm/s
- fold change (FC) (Homo sapiens [3]): 1.4
- EC20 (Homo sapiens [4]): 63 µM

Structure (SMILES): O=C(C1=C(O)C(=O)N(c2ccc(O)c(C(=O)O)c2)C1c1ccc([N+](=O)[O-])cc1)c1ccc(Cl)cc1 (racemic)
- Activity [7]: inactive
- EC20 (Homo sapiens [4]): 42 µM

Structure (SMILES): O=C(C1=C(O)C(=O)N(c2ccc(O)c(C(=O)O)c2)C1c1ccccc1)c1ccccc1 (stereo not drawn)
- Activity (Homo sapiens [8]): inactive
- Activity (Homo sapiens [9]): inactive

Structure (SMILES): C=CC(C)(C)OC[C@H]1O[C@H](O[C@@H]2C3=C([C@H](C)COC(C)=O)C[C@H](O)[C@]3(C)/C=C3/[C@@H](COC)CC[C@H]3[C@@H](C)[C@H]2O)[C@H](O)[C@@H](O)[C@@H]1O
- Activity (Homo sapiens [10]): inactive
- Activity (Homo sapiens [4]): inactive

Structure (SMILES): O=C(C1=C(O)C(=O)N(c2ccc(O)cc2)C1c1ccc([N+](=O)[O-])cc1)c1ccccc1 (stereo not drawn)
- Activity (Homo sapiens [8]): inactive
- fold change (FC) (Homo sapiens [1]): 1.6
- EC20 (Homo sapiens [2]): 87 µM
- Papp [6]: 0.13 10^-6 cm/s

Structure (SMILES): O=C(C1=C(O)C(=O)N(c2ccc(O)c(C(=O)O)c2)C1c1ccc([N+](=O)[O-])cc1)c1cccc(OC(F)F)c1 (stereo not drawn)
- Activity (Homo sapiens [8]): inactive
- Activity (Homo sapiens [9]): inactive

Structure (SMILES): O=C(O)c1cc(N2C(=O)C(O)=C(c3ccccc3)C2c2ccc([N+](=O)[O-])cc2)ccc1O (racemic)
- Activity (Homo sapiens [9]): inactive
- fold change (FC) (Homo sapiens [3]): 1.4
- EC20 (Homo sapiens [4]): 45 µM

Structure (SMILES): O=C(O)c1cc(N2C(=O)C(O)=C(Cc3ccccc3)C2c2ccc([N+](=O)[O-])cc2)ccc1O (stereo not drawn)
- fold change (FC) (Homo sapiens [1]): 1.2
- EC20 (Homo sapiens [2]): 175 µM
- fold change (FC) (Homo sapiens [3]): 1.3
- EC20 (Homo sapiens [4]): 82 µM

Structure (SMILES): O=C(C1=C(O)C(=O)N(c2ccc(O)c(C(=O)O)c2)[C@@H]1c1ccc([N+](=O)[O-])cc1)c1ccccc1
- fold change (FC) (Homo sapiens [1]): 2.3
- EC20 (Homo sapiens [2]): 15 µM
- fold change (FC) (Homo sapiens [3]): 1.6
- EC20 (Homo sapiens [4]): 32 µM

Structure (SMILES): O=C(C1=C(O)C(=O)N(c2ccc(O)c(C(=O)O)c2)C1c1ccc2c(c1)COC2=O)c1ccccc1 (stereo not drawn)
- fold change (FC) (Homo sapiens [1]): 1.6
- EC20 (Homo sapiens [2]): 63 µM
- fold change (FC) (Homo sapiens [3]): 1.2
- EC20 (Homo sapiens [4]): 150 µM

Structure (SMILES): O=C(O)c1cc(N2C(=O)C(O)=C(c3ccccc3)C2c2ccc([N+](=O)[O-])cc2)ccc1O (single isomer, unassigned; (+))
- Activity (Homo sapiens [9]): inactive

Structure (SMILES): O=C(C1=C(O)C(=O)N(c2ccccc2O)C1c1ccc([N+](=O)[O-])cc1)c1ccccc1 (stereo not drawn)
- Activity (Homo sapiens [8]): inactive
- fold change (FC) (Homo sapiens [1]): 1.4
- EC20 (Homo sapiens [2]): 75 µM
- Papp [6]: 0.25 10^-6 cm/s

Structure (SMILES): O=C(O)c1cc(N2C(=O)C(O)=C(c3ccccc3)C2c2ccc([N+](=O)[O-])cc2)ccc1O (single isomer, unassigned; (-))
- Activity (Homo sapiens [9]): inactive
- fold change (FC) (Homo sapiens [3]): 1.5
- EC20 (Homo sapiens [4]): 40 µM

Structure (SMILES): Nc1ccc(C2C(C(=O)c3ccccc3)=C(O)C(=O)N2c2ccc(O)c(C(=O)O)c2)cc1 (stereo not drawn)
- Activity (Homo sapiens [8]): inactive
- Activity (Homo sapiens [9]): inactive

Structure (SMILES): O=C(C1=C(O)C(=O)N(c2ccc(O)c(C(=O)O)c2)[C@H]1c1ccc([N+](=O)[O-])cc1)c1ccc(Cl)cc1
- Activity (Homo sapiens [9]): inactive
- EC20 (Homo sapiens [4]): 126 µM

Structure (SMILES): O=C(C1=C(O)C(=O)N(c2ccc(O)c(C(=O)O)c2)[C@H]1c1ccc([N+](=O)[O-])cc1)c1ccccc1
- Activity (Homo sapiens [9]): inactive
- fold change (FC) (Homo sapiens [3]): 1.2
- EC20 (Homo sapiens [4]): 162 µM
